Tests used:
[1] = tested on: MT4; assay: 50% inhibition of HIV replication in MT-4 cells; assay type: functional; settings: Homo sapiens, read-out: ID50 (the source's name)
Summary of the method: (§1)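 HIV-1-infected MT-4 cells (MOI 0.2-0.5; cells at 2 × 10^6 cells/mL, viability >90%) in RPMI-1640 with 10% FBS, L-glutamine, gentamycin and lincomycin. Cultured 3 days with compound at 0.001-100 µg/mL, triplicate per dose. Replication measured as p24 antigen by immunoassay.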

[2] = Half life for the hydrolysis of compound in human blood serum; assay type: ADME, cell-free, Plasma
[3] = tested on: MT4; assay: 90% inhibition of HIV replication in MT-4 cells; assay type: functional, Homo sapiens; summary of the method: as §1
[4] = Half life for hydrolysis of compound in phosphate buffer of pH 7.2 at 20 degree C; assay type: ADME
[5] = tested on: MT4; assay: 50% inhibition of MT-4 cell proliferation.; assay type: functional; settings: Homo sapiens, read-out: CD50 (the source's name)
Summary of the method: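 MT-4 cells in RPMI-1640 with 10% FBS, cultured 3 days with compound at 0.001-200 µg/mL, triplicate per dose. Cell concentration and viability measured by trypan blue dye exclusion, and CD50 calculated.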

[6] = tested on: MT4; assay: Ratio of CD50 to ID50 was determined; assay type: functional, Homo sapiens

Row | SMILES | IC50 [1] [µM] | half-life [2] [h] | ID90 [3] [µM] | half-life [4] [h] | CC50 [5] [µM] | IS [6]
1 | CCOP(=O)(OCC1OC(n2cc(C)c(=O)[nH]c2=O)CC1N=[N+]=[N-])C(N)=O (stereo not drawn) | 0.002 | 0.117 | 0.019 | 2.5 | 249 | 124300
2 | CCOP(=O)(OCC1C=CC(n2cc(C)c(=O)[nH]c2=O)O1)C(N)=O (stereo not drawn) | 0.03 | 0.35 | 7.21 | 7 | 214 | 7143
3 | CCOC(=O)P(=O)(OCC)OCC1OC(n2cc(C)c(=O)[nH]c2=O)CC1N=[N+]=[N-] (stereo not drawn) | 0.0071 | – | 0.016 | 0.167 | 116 | 16338
4 | CCOP(=O)(OCC1C=CC(n2cc(C)c(=O)[nH]c2=O)O1)C(=O)NCCc1ccccc1 (stereo not drawn) | 0.043 | – | – | > 20 | 66.9 | 1555
5 | CCOC(=O)CP(=O)(OCC)OCC1C=CC(n2cc(C)c(=O)[nH]c2=O)O1 (stereo not drawn) | > 10 | – | – | > 8 | 136 | <13
6 | CCOC(=O)CP(=O)(OCC)OCC1OC(n2cc(C)c(=O)[nH]c2=O)CC1N=[N+]=[N-] (stereo not drawn) | 0.23 | – | – | – | > 224 | >974
7 | CCOC(=O)CP(=O)(OCC1C=CC(n2cc(C)c(=O)[nH]c2=O)O1)OC1CCCCC1 (stereo not drawn) | > 10 | – | – | – | 131 | <13
8 | CCOP(=O)(OCC1OC(n2cc(C)c(=O)[nH]c2=O)CC1N=[N+]=[N-])C(=O)NC (stereo not drawn) | 0.00024 | – | 0.0072 | 6 | 113 | 470416
9 | CCOP(=O)(CC(N)=O)OCC1OC(n2cc(C)c(=O)[nH]c2=O)CC1N=[N+]=[N-] (stereo not drawn) | 0.29 | – | 1.68 | > 20 | 456 | 1573
10 | CCOP(=O)(OCC1OC(n2cc(C)c(=O)[nH]c2=O)CC1N=[N+]=[N-])C(=O)NCCc1ccccc1 (stereo not drawn) | 0.009 | – | – | 10 | 177 | 19711
11 | Cc1cn([C@H]2C[C@H](N=[N+]=[N-])[C@@H](CO)O2)c(=O)[nH]c1=O [ZIDOVUDINE] | 0.017 | – | 0.75 | – | 188 | 11029
12 | CCOP(=O)(CC(N)=O)OCC1C=CC(n2cc(C)c(=O)[nH]c2=O)O1 (stereo not drawn) | 5.4 | > 24 | 18.8 | > 24 | 268 | 49.6
13 | Cc1cn([C@H]2C=C[C@@H](CO)O2)c(=O)[nH]c1=O [STAVUDINE] | 0.24 | – | 23.8 | – | – | 1308
14 | CCOC(=O)P(=O)(OCC)OCC1C=CC(n2cc(C)c(=O)[nH]c2=O)O1 (stereo not drawn) | 0.23 | – | 21.7 | 0.5 | 136 | 591
15 | CCOP(=O)(OCC1C=CC(n2cc(C)c(=O)[nH]c2=O)O1)C(=O)NC (stereo not drawn) | 0.013 | – | 0.27 | 15 | 85.7 | 6592
16 | CCOC(=O)CP(=O)(OCC1OC(n2cc(C)c(=O)[nH]c2=O)CC1N=[N+]=[N-])OC1CCCCC1 (stereo not drawn) | 0.4 | – | 1.4 | > 8 | 280 | 700

From ChEMBL document CHEMBL1149185, “Uncharged AZT and D4T derivatives of phosphonoformic and phosphonoacetic acids as anti-HIV pronucleosides” (J Med Chem, 2004)
